We go through 37 compounds from the M2OR odorant receptor database.

The structures appear in SMILES notation.
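Also: active if original authors judged signal statistically different from baseline.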

For the test, the target named is T1, OR1A1 (Homo sapiens) (UniProt Q9P1Q5).
T1 sequence (whole entry): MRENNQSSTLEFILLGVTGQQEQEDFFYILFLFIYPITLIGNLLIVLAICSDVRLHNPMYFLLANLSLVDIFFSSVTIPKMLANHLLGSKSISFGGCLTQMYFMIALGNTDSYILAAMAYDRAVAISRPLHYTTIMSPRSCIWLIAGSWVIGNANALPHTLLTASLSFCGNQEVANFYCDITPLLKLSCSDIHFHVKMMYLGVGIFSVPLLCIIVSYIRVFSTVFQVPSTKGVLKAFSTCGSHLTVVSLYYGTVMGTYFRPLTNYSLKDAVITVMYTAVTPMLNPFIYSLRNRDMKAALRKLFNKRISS
Conditions: stereoisomer not certain. In outline:
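Each receptor–molecule pair is labelled responsive or non-responsive (inactive) according to whether the original authors judged the measured signal statistically different from baseline. The data were taken from the main text and supplementary material of published papers and checked for typos and inconsistencies. Assay methods differed by source, with transient luciferase assays in mammalian cell lines being common.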
For the compound `CC(C)c1ccc(C=O)cc1`, the “odorant receptor agonist call” value is “inactive”.

`C=CC(=O)CC`: the “odorant receptor agonist call” value is “inactive”.

In the case of `CC(C)=CCCC(C)=CCO`, the “odorant receptor agonist call” value was “active”.

Regarding `CC(=O)C(C)O` (configuration not stated), the “odorant receptor agonist call” value is “inactive”.

Take `CC(=O)CC(C)(C)S`: the “odorant receptor agonist call” value was “inactive”.

With `CC(=O)C=CC1=C(C)CCCC1(C)C`, the “odorant receptor agonist call” value is “inactive”.

As for `CSC`, the “odorant receptor agonist call” value is “inactive”.

`CCCCCCOC(C)=O`: the “odorant receptor agonist call” value was “inactive”.

For the compound `CCC(C)C=O` (configuration not stated), the “odorant receptor agonist call” value was “inactive”.

On to `CC=Cc1ccc(OC)cc1`, for which the “odorant receptor agonist call” value is “active”.

In the case of `C=Cc1ccc(O)cc1`, the “odorant receptor agonist call” value is “inactive”.

On to `CC(=O)CCc1ccc(O)cc1`, for which the “odorant receptor agonist call” value is “inactive”.

As for `CC(=O)OCc1ccccc1`, the “odorant receptor agonist call” value is “active”.

Take `CCC(C)c1nccnc1OC` (configuration not stated): the “odorant receptor agonist call” value is “inactive”.

Take `CC1=CCC2CC1C2(C)C` (configuration not stated): the “odorant receptor agonist call” value was “inactive”.

Consider `CCOC(C)OCC`, for which the “odorant receptor agonist call” value was “inactive”.

With `COc1nccnc1CC(C)C`, the “odorant receptor agonist call” value was “inactive”.

As to `CCCC=CC=O`, the “odorant receptor agonist call” value is “inactive”.

In the case of `CC(=O)OCC=Cc1ccccc1`, the “odorant receptor agonist call” value was “inactive”.

As to `CCOC(=O)C1CCCCC1`, the “odorant receptor agonist call” value is “active”.

As for `CCCCC(CC)CCC(=O)O` (configuration not stated), the “odorant receptor agonist call” value is “inactive”.

For `CC(=O)C=CC1C(C)=CCCC1(C)C` (configuration not stated), the “odorant receptor agonist call” value was “inactive”.

Consider `CCc1cnccn1`, for which the “odorant receptor agonist call” value was “inactive”.

Turning to `COC(=O)Cc1ccccc1C`, the “odorant receptor agonist call” value was “active”.

As to `CCCCCCCCCCO`, the “odorant receptor agonist call” value is “active”.

Take `CCC=CCCCCCC=O`: the “odorant receptor agonist call” value is “active”.

Regarding `CCc1ccc(O)cc1`, the “odorant receptor agonist call” value is “inactive”.

Take `CCCCCCCCC=CC=O`: the “odorant receptor agonist call” value is “inactive”.

Turning to `CCC=O`, the “odorant receptor agonist call” value was “inactive”.

With `CCCCC=CC=O`, the “odorant receptor agonist call” value was “inactive”.

In the case of `CCCC(S)CCO` (configuration not stated), the “odorant receptor agonist call” value was “inactive”.

Turning to `O=C(c1ccccc1)c1ccccc1`, the “odorant receptor agonist call” value is “active”.

`CCC(=O)C(=O)CC`: the “odorant receptor agonist call” value was “inactive”.

As to `CCC(=O)C1=NCCC1`, the “odorant receptor agonist call” value was “inactive”.

For `CC1CCC(C(C)C)C(=O)C1` (configuration not stated), the “odorant receptor agonist call” value is “active”.

Turning to `CCOC(C)=O`, the “odorant receptor agonist call” value was “inactive”.

Turning to `CCCC1CCCC(=O)O1` (configuration not stated), the “odorant receptor agonist call” value was “inactive”.
